PAD4 inh – PAD4 (human) enzyme inhibition | Q9UM07 | recombinant PAD4, RCA probe fluorescence polarization | inhibition, % at 6.36 µM | hit rate 0.41% among 330,000;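 active = percent inhibition above a cutoff equal to the mean of all tested compounds plus 3 SD, cut at about 15% in these data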;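 also: 0% = PAD4 with RCA probe and DMSO and 100% = probe without PAD4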
Target sequence (Q9UM07 whole entry, looked up): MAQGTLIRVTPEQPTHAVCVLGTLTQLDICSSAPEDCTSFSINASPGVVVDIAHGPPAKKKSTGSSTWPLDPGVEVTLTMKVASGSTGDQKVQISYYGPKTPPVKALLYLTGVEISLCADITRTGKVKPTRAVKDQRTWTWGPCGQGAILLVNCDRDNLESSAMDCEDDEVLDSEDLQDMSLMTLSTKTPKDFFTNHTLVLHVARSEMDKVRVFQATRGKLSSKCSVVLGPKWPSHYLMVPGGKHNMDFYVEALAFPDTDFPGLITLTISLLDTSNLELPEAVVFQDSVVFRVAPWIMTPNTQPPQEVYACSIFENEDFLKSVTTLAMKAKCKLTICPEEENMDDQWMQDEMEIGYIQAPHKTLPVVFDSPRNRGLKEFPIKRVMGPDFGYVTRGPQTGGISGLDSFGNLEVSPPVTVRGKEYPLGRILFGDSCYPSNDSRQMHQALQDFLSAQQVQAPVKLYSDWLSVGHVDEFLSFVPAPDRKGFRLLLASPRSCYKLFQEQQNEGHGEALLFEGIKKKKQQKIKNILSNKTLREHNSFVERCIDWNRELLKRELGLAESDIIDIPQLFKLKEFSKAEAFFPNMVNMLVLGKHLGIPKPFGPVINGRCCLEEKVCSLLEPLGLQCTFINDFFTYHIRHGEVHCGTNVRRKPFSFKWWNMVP
GSTO1 counter – blocks human GSTO1 in RBBP9 counter-screen. P78417. recombinant GSTO1, activity-based probe fluorescence polarization. AID 1974. inhibition, % at 5.96 µM. hit rate 1.1% among 300,000;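 active = inhibition above the campaign mean inhibition plus 3 SD, cut at about 35% in these data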;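 also: 0% = GSTO1-1 with DMSO and 100% = wells lacking GSTO1-1 enzyme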
RBBP9 inhibitor – blocks human serine hydrolase RBBP9; O75884; recombinant RBBP9, FP-Rh probe fluorescence polarization; inhibition, % at 7.94 µM; hit rate 0.2% among 220,000;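 active = inhibition above the campaign mean of all tested compounds plus 3 SD, cut at about 14% in these data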;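 also: plate controls were DMSO wells with RBBP9 for no effect and wells lacking RBBP9 protein for full effect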
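System: RBBP9 protein | Quantity: 2.5 µM RBBP9 dispensing solution, before mixing | Reagent: FP-Rh probe, 375 nM dispensing solution | Timing: Enzyme-compound preincubation 30 min, then probe labeling 45 min, 25 °C | Measured by: Fluorescence polarization | Read-out: % inhibition | Replication: One well per compound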
SIAE primary – inhibitors of human sialic acid acetylesterase SIAE | SIAE FP-Rh probe binding, fluorescence polarization | hit rate 0.69% among 370,000 | inhibition, % at 9.66 µM;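 active = inhibition above a cutoff: mean of compounds within the control limits plus 3 SD of those, cut at about 17% in these data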;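 also: 0% = plate median of compound wells and 100% = probe without SIAE protein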
PRMT1 inh – inhibitors of human PRMT1. Q99873. hit rate 1.3% among 370,000. recombinant PRMT1, activity-based probe fluorescence polarization. AID 652257. inhibition, % at 2.79 µM;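 active = inhibition above about 21% made by adding two undisclosed values, limit read from the data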
GSTO1 confirm – GSTO1 (human) inhibition, confirmation; shares compounds with GSTO1 counter; recombinant GSTO1, probe fluorescence polarization; inhibition, % at 5.96 µM; hit rate 54% among 2,400;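 active = inhibition above the primary screen's cutoff, its mean inhibition plus 3 SD, cut at about 35% in these data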;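 also: loss of polarization as inhibitors block binding of rhodamine sulfonate ester activity probe; 0% = GSTO1 with DMSO and 100% = wells lacking GSTO1 enzyme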
GSTO1 ABPP inh – blocks recombinant human glutathione S-transferase omega 1 | recombinant GSTO1, gel ABPP SE-Rh probe fluorescence | hit rate 30% among 130 | shares compounds with GSTO1 counter | AID 463110 | inhibition, % at 1 µM;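 active = inhibition of the enzyme GSTO1 above about 75%, limit read from the data; inactive = inhibition below that limit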
PAD4 FP conf – PAD4 (human) inhibition, confirmed. shares compounds with PAD4 inh. recombinant PAD4, RCA probe fluorescence polarization. inhibition, % at 6.36 µM. hit rate 28% among 1,200;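 active = mean inhibition across replicates above the hit cutoff set by the earlier primary screen, cut at about 15% in these data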;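 also: inhibitors block active-site labeling by the probe so polarization falls; 0% = PAD4 with probe and DMSO and 100% = probe without PAD4 enzyme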
* hit, by the source's call; . = not tested or not shown. Hits are enriched below; roughly 2.7% of the tested compounds scored in any of these assays.

SMILES | PAD4 inh | GSTO1 counter | RBBP9 inhibitor | SIAE primary | PRMT1 inh | GSTO1 confirm | others
CCN1C(=O)/C(=C/c2ccc3c(c2)CCN3CCCCl)C(=O)NC1=S | -5 | 56* | 4 | -17 | 11 | 70*
CCCCNC(=O)c1c(N)n(CCCOC)c2nc3ccccc3nc12 | 2 | 51* | -7 | 3 | 4 | 17
COc1ccc(CN2C(=O)CC(=O)NC2=O)cc1 | -8 | 27 | -3 | 2 | 12 | .
O=[N+]([O-])c1cc(O)c(O)c([N+](=O)[O-])c1 | 7 | 39* | . | 6 | 32* | 31
CC(C)CNC(=O)c1c(N)n(Cc2ccco2)c2nc3ccccc3nc12 | -31 | 42* | 1 | -3 | 40* | -1
O=C1NC(=O)C(Sc2ccccc2[N+](=O)[O-])C(=O)N1 | -1 | 48* | . | 6 | 57* | 8
CC1(C)CC(=O)C(C2(O)C(=O)NC(=O)NC2=O)=C(O)C1 | 3 | 68* | -1 | -1 | 1 | 60*
CC(C)(C)c1ccc(O)c(N=Cc2c(O)ccc3ccccc23)c1 | -6 | 69* | . | 12 | 31* | 8
O=C1C(c2ccccc2)=C(N2CC2)c2ccccc21 | -3 | 41* | -9 | 4 | 0 | 33
CN1C(=O)/C(=C\c2ccc(N3CCCCCC3)cc2)C(=O)NC1=S | -6 | -6 | -6 | -170 | 4 | .
Cn1cc(NC(=O)CCl)cn1 | -2 | 80* | -1 | 2 | -1 | 89*
COc1cccc(C2C([N+](=O)[O-])=C(N)Oc3c2c(=O)oc2ccccc32)c1 (stereo not drawn) | -4 | -6 | -9 | 0 | 2 | .
COc1ccc(-n2c(SCCN(C)C)nc3ccccc3c2=O)cc1 | 0 | -4 | -5 | 3 | 0 | .
CCC(=NCc1cccnc1)c1c(O)n(C2CCCCC2)c(=O)[nH]c1=O | -1 | -4 | -10 | 2 | -1 | .
Oc1ccc2c3c1O[C@H]1c4[nH]c5ccccc5c4C[C@@]4(O)C(C2)N(CC2CC2)CC[C@]314 | -3 | 40* | -1 | . | . | 3
COC(=O)C1=C(c2cccc(OC)c2OC)C[C@@H]2CC[C@H]1N2C(=O)NC1CC1 | -1 | 0 | . | 3 | 1 | .
CN(C)c1cccc2c(C#N)ccc(N(C)C)c12 | -5 | -1 | 9 | 2 | 1 | .
O=C1NC(=S)N(C2CC2)C(=O)/C1=C/c1ccc2c(c1)CCN2CCCCl | -6 | 56* | -5 | -8 | 35* | 63*
COC(=O)C1=C(c2cccc(C#N)c2)C[C@@H]2CC[C@H]1N2C(=O)N1CCC(C)CC1 | -4 | . | . | 1 | -1 | .
CC1CCN(C(=O)CCl)CC1 | 1 | 93* | -6 | 5 | -2 | 95* | GSTO1 ABPP inh=83*
CC(C)CNC(=O)c1c(N)n(Cc2ccc3c(c2)OCO3)c2nc3ccccc3nc12 | 7 | 62* | -6 | 2 | -2 | 1
Nc1c(C(=O)OCC2CCCO2)c2nc3ccccc3nc2n1Cc1cccs1 (stereo not drawn) | -9 | 39* | -10 | -10 | 1 | 5
CN(C)C1C(=O)C(C(N)=O)=C(O)C2(O)C(=O)C3=C(O)c4c(O)cccc4C(C)(O)C3C(O)C12 (stereo not drawn) | -3 | 68* | . | 12 | 49* | 42*
COC(=O)C1=C(c2ccc(-c3ccccc3)c(F)c2)C[C@@H]2CC[C@H]1N2C(=O)N1CCCC1 | -1 | . | . | -19 | 0 | .
CCOC(=O)c1c(NS(=O)(=O)c2ccccc2)n(CCCOC)c2nc3ccccc3nc12 | 79* | 93* | 1 | -7 | 3 | 59* | PAD4 FP conf=-5
SMILES | PAD4 inh | GSTO1 counter | RBBP9 inhibitor | SIAE primary | PRMT1 inh | GSTO1 confirm | others
CC(C)(C)N1C(=O)NC(=O)/C(=C\c2ccc3c(c2)CCN3CCCCl)C1=O | 1 | 38* | -20 | -12 | 3 | 66*
O=C(CN1CCCC1=O)N1CCOCC1 | 0 | 56* | -2 | -4 | -1 | 12
COC(=O)C1=C(c2ccccc2)C[C@@H]2CC[C@H]1N2C | 4 | . | . | 17 | -4 | .
CCC(C)/C=C(C)/C=C/C1=CC2=C(Cl)C(=O)C(C)(OC(C)=O)C(=O)C2=CO1 (stereo not drawn) | -2 | 43* | 6 | . | . | 40*
COC(=O)C1=C(c2ccc(F)cc2OCc2ccccc2)C[C@@H]2CC[C@H]1N2C(=O)NCc1ccccc1C(F)(F)F | 3 | . | . | -9 | 2 | .
Cc1cc(Br)c(NC(=O)CN2CC=C(c3ccccc3)CC2)c(Br)c1 | -1 | -29 | -10 | -7 | 3 | .
Cn1c(O)c(C2=NN(C(=O)CCl)C(c3ccccc3)C2)c(=O)n(C)c1=O (stereo not drawn) | 4 | 102* | -8 | 4 | -1 | 98*
CC(C)CCNC(=O)c1c(N)n(Cc2ccc3c(c2)OCO3)c2nc3ccccc3nc12 | -4 | 40* | 1 | 6 | -3 | 69*
c1ccc(CNC2CCCCCCC2)cc1 (tested in a mixture with another compound) | . | . | . | -6 | -3 | .
c1ccc(-c2[nH]c[n+](CC3CO3)c2-c2ccccc2)cc1 (stereo not drawn) | 3 | 76* | -4 | . | . | 81* | GSTO1 ABPP inh=24
CC(C)=CCN1CC[C@@]2(C)c3cc(O)ccc3CC1C2C (stereo partly drawn) | -1 | . | . | -1 | 3 | .
CCc1ccc(N2C(=O)NC(=O)C(Cc3ccc(OC)cc3OC)C2=O)cc1 (stereo not drawn) | 0 | -4 | -2 | -2 | 5 | .
CCN(CC)c1ccc(N=Cc2c(O)n(CCc3ccc(OC)c(OC)c3)c(=O)[nH]c2=O)cc1 | -6 | 16 | -6 | 6 | 6 | .
C1=NCCCN2CCCCC12 (stereo not drawn) | . | . | . | -2 | -2 | .
C[C@@H]1CN([C@@H](C)CO)C(=O)CCCn2nncc2CO[C@H]1CN(C)C(=O)Oc1cccc2ccccc12 | . | . | . | -1 | -3 | .
OCC#CC[N+]1(CC#Cc2ccccc2)CCOCC1 | -6 | 0 | -7 | 2 | 0 | .
CN1C(=O)C(=Cc2ccccc2OCc2ccc(Cl)cc2)C(=O)N(C)C1=O | 5 | 11 | -8 | 3 | 4 | .
CC(C)(C)c1ccc(CSc2cnn(C(C)(C)C)c(=O)c2Cl)cc1 | -1 | -2 | . | -6 | 0 | .
Cc1cc(NC(=O)CCl)no1 | 2 | 87* | -1 | -5 | 0 | 98*
Cc1nc2cc(C(F)(F)F)ccc2n1C1CCN(Cc2nnnn2Cc2cccs2)CC1 | 2 | -8 | -1 | 0 | -2 | .
COC(=O)C1=C(c2ccc(F)cc2F)C[C@@H]2CC[C@H]1N2C(=O)NCCOc1ccccc1Cl | -2 | . | . | . | . | .
Cc1cc(C)cc(NC(=O)CCNC(=O)N2C[C@H]3C[C@@H](C2)c2cccc(=O)n2C3)c1 | 1 | -4 | . | -2 | -9 | .
COc1ccccc1CN1CCCC(C(=O)c2ccccc2OC)C1 (stereo not drawn) | -2 | 3 | . | -1 | -3 | .
